pIC50: −log10 of the molar value. Active and inactive are the calls of the source.
Key:
[1] = Selectivity index, ratio of IC50 for Vero cells to IC50 for Trypanosoma cruzi epimastigote; assay type: toxicity, cell-based; conditions: monkey, Vero cells versus Trypanosoma cruzi epimastigotes; read-out: Ratio IC50
Trypanosoma cruzi [2] = test: Antitrypanosomal activity against Trypanosoma cruzi infected in BALB/c mouse assessed as reduction in trypomastigotes at 1 mg/kg, ip dosed for 5 days measured on day 14 post infection; assay type: functional, organism-based; set-up: dose 1 mg/kg
Procedure, shortened: (§1)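 Female BALB/c mice infected with trypomastigotes, dosed ip at 1 mg/kg/day on days 5–10 postinfection; vehicle controls. Mandibular vein blood (5 μL) diluted in citrate/lysis buffer pH 7.2; parasites counted under immersion objective every 2 days from day 5 to 30, as parasites/mL.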

Trypanosoma cruzi [3] = test: Antitrypanosomal activity against Trypanosoma cruzi infected in BALB/c mouse assessed as reduction in anti-organism antibody at 1 mg/kg, ip dosed for 5 days measured on day 40 to 120 post infection; assay type: functional, organism-based; set-up: dose 1 mg/kg
Procedure, shortened: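 Infected female BALB/c mice given 1 mg/kg/day ip for 5 days. Serum (1:50 in PBS) on days 40 and 120 tested by ELISA against excreted epimastigote Fe-SOD antigen; absorbance 490 nm, cutoff = negative-control mean + 3 SD; change is day-120 minus day-40 absorbance.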

[4] = Inhibition of Trypanosoma cruzi epimastigotes Fe-SOD by NBT reduction assay
Procedure, shortened: (§2)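 Enzyme from epimastigotes grown without FBS (excreted Fe-SOD), sonicated in STE buffer pH 7.8, centrifuged, supernatant protein by Bradford; human erythrocyte CuZn-SOD for comparison. NBT reduction by superoxide (Beyer–Fridovich): methionine, NBT, Triton X-100, riboflavin, homogenate plus compound; A560 read before and after 10 min UV illumination with stirring. Five separate determinations; Newman–Keuls test against control.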

Trypanosoma cruzi [5] = test: Trypanosomicidal activity against Trypanosoma cruzi epimastigotes assessed as very electron dense protozoan cells by TEM analysis; assay type: functional, organism-based
Trypanosoma cruzi [6] = test: Trypanosomicidal activity against Trypanosoma cruzi epimastigotes assessed as inhibition of acetate metabolite excretion after 96 hrs by NMR analysis; assay type: functional
Procedure, shortened: (§3)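 Epimastigotes (5 × 10^5 cells/mL) exposed to IC25 of compound for 96 h at 28 °C; supernatant after centrifugation analysed by 1H NMR with DSS reference, compared against untreated cultures.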

Mus musculus [7] = test: Toxicity in BALB/c mouse liver infected with Trypanosoma cruzi assessed as lymphocytic infiltrations in portal tracts at 5 mg/kg, ip after 120 days postinfection Histopathological analysis; assay type: organism-based; set-up: dose 5 mg/kg, route intraperitoneal; conditions: in vivo, 2880 h
Procedure, shortened: (§4)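 Livers removed at 120 days postinfection, fixed in 10% buffered formalin, paraffin-embedded, 4–5 μm sections stained with H&E and Masson's trichrome. Blinded scoring of at least 30 fields per slide, 0 (none) to 5 (severe).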

Trypanosoma cruzi [8] = test: Trypanosomicidal activity against Trypanosoma cruzi SN3 epimastigote after 72 hrs by hemocytometric analysis; assay type: functional, organism-based; conditions: SN3, 72 h
Procedure, shortened: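 Exponential-phase SN3 epimastigotes (Grace's medium, 10% FBS, 28 °C) seeded at 5 × 10^4 parasites/well with compounds dissolved in MTL at 1, 10, 25, 50, 100 μM.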

Vero = test: Cytotoxicity against African green monkey Vero cells assessed as cell viability after 72 hrs by flow cytometric analysis; assay type: cell-based; conditions: Chlorocebus sabaeus
Procedure, shortened: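 Vero cells grown in RPMI with 10% inactivated FBS at 37 °C, 5% CO2, seeded at 1 × 10^5 cells/mL, grown 2 days, then exposed to 1–100 μM compound for 72 h. Viability measured by flow cytometry; IC50 by linear regression.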

Trypanosoma cruzi [9] = test: Trypanosomicidal activity against Trypanosoma cruzi infected in Vero cells assessed as reduction in trypomastigotes in culture medium after 10 days by Giemsa staining method; assay type: functional; set-up: scale not given: the % may be the effect or the level left
Procedure, shortened: (§5)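 Vero cells infected with metacyclic forms (10:1); compounds at IC25 added at infection for 12 h at 37 °C, then washed out and cultures grown 10 days with medium renewed every 48 h. Infected cells and amastigotes per cell counted in >100 host cells on Giemsa-stained slides; trypomastigotes in medium counted; mean of four determinations.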

Mus musculus [10] = test: Toxicity in BALB/c mouse liver infected with Trypanosoma cruzi assessed as intestinal hemorrhage at 5 mg/kg, ip after 120 days postinfection by Histopathological analysis; assay type: organism-based; set-up: dose 5 mg/kg, route intraperitoneal; conditions: in vivo, 2880 h; procedure, shortened: as §4
Trypanosoma cruzi [11] = test: Trypanosomicidal activity against Trypanosoma cruzi infected in Vero cells assessed as reduction in rate of infection after 10 days by Giemsa staining method; assay type: functional; set-up: scale not given: the % may be the effect or the level left; procedure, shortened: as §5
Trypanosoma cruzi [12] = test: Trypanosomicidal activity against Trypanosoma cruzi epimastigotes assessed as inhibition of succinate metabolite excretion after 96 hrs by NMR analysis; assay type: functional; procedure, shortened: as §3
[13] = Selectivity index, ratio of IC50 for Vero cells to IC50 for Trypanosoma cruzi anexic amastigote; assay type: toxicity, cell-based; conditions: monkey, Vero cells versus Trypanosoma cruzi axenic amastigotes; read-out: Ratio IC50
Trypanosoma cruzi [14] = test: Trypanosomicidal activity against Trypanosoma cruzi SN3 anexic amastigote after 48 hrs by hemocytometric analysis; assay type: functional, organism-based; conditions: SN3, 48 h
Procedure, shortened: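 Axenic amastigotes obtained from epimastigotes after 3 days in supplemented M199 (10% FCS, pH 5.4, 37 °C).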

Trypanosoma cruzi [15] = test: Trypanosomicidal activity against Trypanosoma cruzi epimastigotes assessed as intense vacuolization of protozoan cells by TEM analysis; assay type: functional, organism-based
Trypanosoma cruzi [16] = test: Inhibition of Trypanosoma cruzi epimastigotes Fe-SOD at 25 ug/ml by NBT reduction assay; procedure, shortened: as §2
Trypanosoma cruzi [17] = test: Inhibition of Trypanosoma cruzi epimastigotes Fe-SOD at 50 ug/ml by NBT reduction assay; procedure, shortened: as §2
[18] = Selectivity index, ratio of IC50 for Vero cells to IC50 for Trypanosoma cruzi intracellular amastigote infected in Vero cells; assay type: toxicity, cell-based; conditions: monkey; read-out: Ratio IC50
Trypanosoma cruzi [19] = test: Trypanosomicidal activity against Trypanosoma cruzi epimastigotes assessed as distorted shape of protozoan cells by TEM analysis; assay type: functional, organism-based
Trypanosoma cruzi [20] = test: Trypanosomicidal activity against Trypanosoma cruzi infected in Vero cells assessed as reduction in amastigotes per infected Vero cells after 6 days by Giemsa staining method; assay type: functional; set-up: scale not given: the % may be the effect or the level left
[21] = molecular target: Superoxide dismutase [Cu-Zn], SOD1 (Homo sapiens) (UniProt P00441); test: Activity of human erythrocyte Cu-Zn SOD by NBT reduction assay
Mus musculus [22] = test: Toxicity in BALB/c mouse liver infected with Trypanosoma cruzi assessed as blood vessels with thickened walls at 5 mg/kg, ip after 120 days postinfection by Histopathological analysis; assay type: organism-based, Blood vessel; set-up: dose 5 mg/kg, route intraperitoneal; conditions: in vivo, 2880 h; procedure, shortened: as §4
Trypanosoma cruzi [23] = test: Trypanosomicidal activity against Trypanosoma cruzi SN3 amastigote infected in Vero cells after 72 hrs by Giemsa staining method; assay type: functional, organism-based
Procedure, shortened: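 Vero cells seeded at 1 × 10^4/well on coverslips, grown 2 days, infected with metacyclic forms (10:1) for 24 h, washed, then treated at 1–100 μM for 72 h in RPMI/10% FBS. Amastigote reduction scored on methanol-fixed Giemsa-stained slides; four determinations; IC50.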

Mus musculus [24] = test: Toxicity in BALB/c mouse liver infected with Trypanosoma cruzi assessed as granulomas with limphocitic infiltration at 5 mg/kg, ip after 120 days postinfection by Histopathological analysis; assay type: organism-based; set-up: dose 5 mg/kg, route intraperitoneal; conditions: in vivo, 2880 h; procedure, shortened: as §4
Mus musculus [25] = test: Toxicity in BALB/c mouse liver infected with Trypanosoma cruzi assessed as delocalized hepatic destruction at 5 mg/kg, ip after 120 days postinfection by Histopathological analysis; assay type: organism-based; set-up: dose 5 mg/kg, route intraperitoneal; conditions: in vivo, 2880 h; procedure, shortened: as §4
Mus musculus [26] = test: Toxicity in BALB/c mouse liver infected with Trypanosoma cruzi assessed as hepatic destruction in portal tracts at 5 mg/kg, ip after 120 days postinfection by Histopathological analysis; assay type: organism-based; set-up: dose 5 mg/kg, route intraperitoneal; conditions: in vivo, 2880 h; procedure, shortened: as §4
Trypanosoma cruzi [27] = test: Antitrypanosomal activity against Trypanosoma cruzi infected in BALB/c mouse assessed as reduction in parasitemia at 1 mg/kg, ip dosed for 5 days measured on day 30 post infection; assay type: functional; set-up: scale not given: the % may be the effect or the level left; conditions: route intraperitoneal; procedure, shortened: as §1
Mus musculus [28] = test: Toxicity in BALB/c mouse liver infected with Trypanosoma cruzi assessed as necrotic cells in portal tracts at 5 mg/kg, ip after 120 days postinfection by Histopathological analysis; assay type: organism-based; set-up: dose 5 mg/kg, route intraperitoneal; conditions: in vivo, 2880 h; procedure, shortened: as §4
Trypanosoma cruzi [29] = test: Antitrypanosomal activity against Trypanosoma cruzi infected in BALB/c mouse assessed as survival rate at 1 mg/kg, ip dosed for 5 days; assay type: functional; conditions: 120 h, route intraperitoneal
Procedure, shortened: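 Female BALB/c mice were infected with trypomastigotes of T. cruzi SN3 strain (Colombian R. prolixus isolate). Dosing was ip at 1 mg/kg/day for 5 consecutive days, on days 5–10 postinfection. Controls were infected mice given vehicle only, plus uninfected groups. Mortality was followed over the acute phase (first 30 days) and the chronic phase (days 40–120 postinfection).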

Chain of Superoxide dismutase [Cu-Zn], SOD1 (Homo sapiens) (P00441 whole entry, looked up): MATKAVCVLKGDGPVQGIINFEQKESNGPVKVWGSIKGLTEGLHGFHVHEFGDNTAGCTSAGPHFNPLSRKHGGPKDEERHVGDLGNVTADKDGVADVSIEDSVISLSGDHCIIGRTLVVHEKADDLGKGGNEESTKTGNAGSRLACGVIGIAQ

Structure (SMILES)	selectivity ratio [1]	Activity (Trypanosoma cruzi [3])	pIC50 [4]	inhibition (INH) (Trypanosoma cruzi [6]) [%]	Activity (Mus musculus [7])	pIC50 (Trypanosoma cruzi [8])	pIC50 (Vero)	Activity (Trypanosoma cruzi [9]) [%]	Activity (Mus musculus [10])	Activity (Trypanosoma cruzi [11]) [%]	selectivity ratio [13]	pIC50 (Trypanosoma cruzi [14])	inhibition (Trypanosoma cruzi [17]) [%]	selectivity ratio [18]	Activity (Trypanosoma cruzi [20]) [%]	Activity [21] [U/mg]	Activity (Mus musculus [22])	pIC50 (Trypanosoma cruzi [23])	Activity (Mus musculus [24])	Activity (Mus musculus [25])	further results
Cl.c1c2n[nH]c1CNCCN1CCNCc3cc(n[nH]3)CNCCN(CCNC2)CCNCc2cc([nH]n2)CNCC1	115	Active	4.51	22	Non-toxic	5.89	3.83	70	Non-toxic	74	20.7	5.14	98	24	50	23.4	Non-toxic	5.21	Non-toxic	Non-toxic	Activity (Trypanosoma cruzi [2]): Active; Activity (Trypanosoma cruzi [5]): Active; inhibition (INH) (Trypanosoma cruzi [12]): 7%; Activity (Trypanosoma cruzi [15]): Active; inhibition (Trypanosoma cruzi [16]): 70%; Activity (Trypanosoma cruzi [19]): Active; Activity (Mus musculus [26]): Toxic; Activity (Trypanosoma cruzi [27]): 53%; Activity (Mus musculus [28]): Non-toxic
O=C(Cn1ccnc1[N+](=O)[O-])NCc1ccccc1 [BENZNIDAZOLE]	–	Active	–	-6	Non-toxic	–	–	46	Toxic	23	–	4.72	–	–	13	–	Non-toxic	4.63	Toxic	Toxic	survival at 1 mg/kg (Trypanosoma cruzi [29]): 80%; Activity (Mus musculus [26]): Toxic; Activity (Trypanosoma cruzi [27]): 26%; Activity (Mus musculus [28]): Toxic
CCCCCCCCN1CCNCc2cc([nH]n2)CNCCN(CCCCCCCC)CCNCc2cc(n[nH]2)CNCC1	0.5	–	4.35	–	–	4.33	4.67	–	–	–	1	4.68	65	1.1	–	23.4	–	4.74	–	–	–
